Assay results published in PMC4245161 (ACS Chemical Biology, 2014).

Experiments:
[1] = test system: acetylated H3 at the CMV promoter in LDR cells; experiment: Chromatin immunoprecipitation of acetylated H3 at the CMV promoter; format: cell-based, mouse; conditions: 250 ng/mL, 24 h
Summary of the method: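 LDR cells (C127 mouse mammary line carrying a silenced CMV-GFP reporter; DMEM, 10% heat-inactivated FBS) treated with test compound at 250 ng/mL or DMSO vehicle (24 h per legend; overnight per methods). Formaldehyde cross-linking, then ChIP by standard protocol with anti-acetylated H3 antibody. After cross-link reversal, PCR with CMV-promoter primers run on a gel. Controls were a no-antibody background and 10% input.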

[2] = test system: GFP transcript in LDR cells; format: cell-based, mouse; conditions: 200 nM, 24 h, relative to DMSO-treated cells

Structure (SMILES): CC(/C=C/C(=O)NO)=C\[C@@H](C)C(=O)c1ccc(N(C)C)cc1 [Trichostatin A]
- histone acetylation at the CMV promoter (ChIP) [1]: markedly increases
- induction of GFP transcripts [2]: at least 5 fold
